Holding throughout (assay type): biochemical
One test has as its target FAS from chicken liver (Gallus gallus, UniProt P12276). The test can be described thus: FAS inhibition assay. The essentials: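 Chicken liver FAS (10 µg) with test compound (10–200 µg/mL) in 100 mM potassium phosphate buffer containing 1 mM dithiothreitol, 1 mM EDTA, 10 µM malonyl-CoA, 3 µM acetyl-CoA and 35 µM NADPH. Activity was followed at 37 °C as the change in NADPH absorbance at 340 nm. The blank omitted the enzyme.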

Another test addresses α-glucosidase (maltase) (Saccharomyces cerevisiae, UniProt P53341). Briefly: α-glucosidase inhibition assay.
In a further test the target is XO (Bos taurus, UniProt P80457). Briefly: XO inhibition assay.
Chain of XO (P80457 whole entry): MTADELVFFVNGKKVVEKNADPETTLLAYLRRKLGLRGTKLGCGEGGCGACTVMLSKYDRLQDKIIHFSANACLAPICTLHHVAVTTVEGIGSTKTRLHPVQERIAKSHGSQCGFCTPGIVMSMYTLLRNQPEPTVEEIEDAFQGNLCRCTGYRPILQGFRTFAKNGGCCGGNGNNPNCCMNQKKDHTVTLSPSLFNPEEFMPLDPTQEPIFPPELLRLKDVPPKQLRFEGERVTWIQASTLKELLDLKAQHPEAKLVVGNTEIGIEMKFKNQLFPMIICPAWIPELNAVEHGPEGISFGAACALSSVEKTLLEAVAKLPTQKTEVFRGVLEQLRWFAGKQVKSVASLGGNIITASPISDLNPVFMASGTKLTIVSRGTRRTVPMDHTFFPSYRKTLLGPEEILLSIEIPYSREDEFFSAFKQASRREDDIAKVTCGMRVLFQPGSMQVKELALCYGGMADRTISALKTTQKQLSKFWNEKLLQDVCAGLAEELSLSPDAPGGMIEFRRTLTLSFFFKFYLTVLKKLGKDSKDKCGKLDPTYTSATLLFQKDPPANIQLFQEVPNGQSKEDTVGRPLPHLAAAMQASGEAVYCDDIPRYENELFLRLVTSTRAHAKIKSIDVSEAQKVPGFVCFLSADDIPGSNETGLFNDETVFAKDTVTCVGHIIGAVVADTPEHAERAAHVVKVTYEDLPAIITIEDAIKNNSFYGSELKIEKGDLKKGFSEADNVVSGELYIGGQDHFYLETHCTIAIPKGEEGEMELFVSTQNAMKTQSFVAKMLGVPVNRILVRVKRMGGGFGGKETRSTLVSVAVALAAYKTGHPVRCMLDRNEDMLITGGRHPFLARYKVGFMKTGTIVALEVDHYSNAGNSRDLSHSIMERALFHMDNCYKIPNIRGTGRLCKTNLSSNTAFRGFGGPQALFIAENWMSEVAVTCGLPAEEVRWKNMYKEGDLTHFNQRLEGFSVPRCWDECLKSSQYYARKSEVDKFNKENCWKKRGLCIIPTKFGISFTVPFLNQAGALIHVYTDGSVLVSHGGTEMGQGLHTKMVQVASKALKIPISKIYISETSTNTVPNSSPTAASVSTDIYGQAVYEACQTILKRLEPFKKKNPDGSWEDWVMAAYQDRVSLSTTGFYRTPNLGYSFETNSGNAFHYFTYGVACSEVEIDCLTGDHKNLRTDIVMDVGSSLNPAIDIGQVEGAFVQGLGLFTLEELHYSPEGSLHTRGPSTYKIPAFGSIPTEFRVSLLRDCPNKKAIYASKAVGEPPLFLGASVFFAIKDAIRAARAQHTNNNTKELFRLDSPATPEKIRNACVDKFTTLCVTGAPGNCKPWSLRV

4 molecules from publication PMC10494472 (Saudi Pharmaceutical Journal : SPJ, 2023) can be followed below.

Chain of FAS from chicken liver (P12276 whole entry): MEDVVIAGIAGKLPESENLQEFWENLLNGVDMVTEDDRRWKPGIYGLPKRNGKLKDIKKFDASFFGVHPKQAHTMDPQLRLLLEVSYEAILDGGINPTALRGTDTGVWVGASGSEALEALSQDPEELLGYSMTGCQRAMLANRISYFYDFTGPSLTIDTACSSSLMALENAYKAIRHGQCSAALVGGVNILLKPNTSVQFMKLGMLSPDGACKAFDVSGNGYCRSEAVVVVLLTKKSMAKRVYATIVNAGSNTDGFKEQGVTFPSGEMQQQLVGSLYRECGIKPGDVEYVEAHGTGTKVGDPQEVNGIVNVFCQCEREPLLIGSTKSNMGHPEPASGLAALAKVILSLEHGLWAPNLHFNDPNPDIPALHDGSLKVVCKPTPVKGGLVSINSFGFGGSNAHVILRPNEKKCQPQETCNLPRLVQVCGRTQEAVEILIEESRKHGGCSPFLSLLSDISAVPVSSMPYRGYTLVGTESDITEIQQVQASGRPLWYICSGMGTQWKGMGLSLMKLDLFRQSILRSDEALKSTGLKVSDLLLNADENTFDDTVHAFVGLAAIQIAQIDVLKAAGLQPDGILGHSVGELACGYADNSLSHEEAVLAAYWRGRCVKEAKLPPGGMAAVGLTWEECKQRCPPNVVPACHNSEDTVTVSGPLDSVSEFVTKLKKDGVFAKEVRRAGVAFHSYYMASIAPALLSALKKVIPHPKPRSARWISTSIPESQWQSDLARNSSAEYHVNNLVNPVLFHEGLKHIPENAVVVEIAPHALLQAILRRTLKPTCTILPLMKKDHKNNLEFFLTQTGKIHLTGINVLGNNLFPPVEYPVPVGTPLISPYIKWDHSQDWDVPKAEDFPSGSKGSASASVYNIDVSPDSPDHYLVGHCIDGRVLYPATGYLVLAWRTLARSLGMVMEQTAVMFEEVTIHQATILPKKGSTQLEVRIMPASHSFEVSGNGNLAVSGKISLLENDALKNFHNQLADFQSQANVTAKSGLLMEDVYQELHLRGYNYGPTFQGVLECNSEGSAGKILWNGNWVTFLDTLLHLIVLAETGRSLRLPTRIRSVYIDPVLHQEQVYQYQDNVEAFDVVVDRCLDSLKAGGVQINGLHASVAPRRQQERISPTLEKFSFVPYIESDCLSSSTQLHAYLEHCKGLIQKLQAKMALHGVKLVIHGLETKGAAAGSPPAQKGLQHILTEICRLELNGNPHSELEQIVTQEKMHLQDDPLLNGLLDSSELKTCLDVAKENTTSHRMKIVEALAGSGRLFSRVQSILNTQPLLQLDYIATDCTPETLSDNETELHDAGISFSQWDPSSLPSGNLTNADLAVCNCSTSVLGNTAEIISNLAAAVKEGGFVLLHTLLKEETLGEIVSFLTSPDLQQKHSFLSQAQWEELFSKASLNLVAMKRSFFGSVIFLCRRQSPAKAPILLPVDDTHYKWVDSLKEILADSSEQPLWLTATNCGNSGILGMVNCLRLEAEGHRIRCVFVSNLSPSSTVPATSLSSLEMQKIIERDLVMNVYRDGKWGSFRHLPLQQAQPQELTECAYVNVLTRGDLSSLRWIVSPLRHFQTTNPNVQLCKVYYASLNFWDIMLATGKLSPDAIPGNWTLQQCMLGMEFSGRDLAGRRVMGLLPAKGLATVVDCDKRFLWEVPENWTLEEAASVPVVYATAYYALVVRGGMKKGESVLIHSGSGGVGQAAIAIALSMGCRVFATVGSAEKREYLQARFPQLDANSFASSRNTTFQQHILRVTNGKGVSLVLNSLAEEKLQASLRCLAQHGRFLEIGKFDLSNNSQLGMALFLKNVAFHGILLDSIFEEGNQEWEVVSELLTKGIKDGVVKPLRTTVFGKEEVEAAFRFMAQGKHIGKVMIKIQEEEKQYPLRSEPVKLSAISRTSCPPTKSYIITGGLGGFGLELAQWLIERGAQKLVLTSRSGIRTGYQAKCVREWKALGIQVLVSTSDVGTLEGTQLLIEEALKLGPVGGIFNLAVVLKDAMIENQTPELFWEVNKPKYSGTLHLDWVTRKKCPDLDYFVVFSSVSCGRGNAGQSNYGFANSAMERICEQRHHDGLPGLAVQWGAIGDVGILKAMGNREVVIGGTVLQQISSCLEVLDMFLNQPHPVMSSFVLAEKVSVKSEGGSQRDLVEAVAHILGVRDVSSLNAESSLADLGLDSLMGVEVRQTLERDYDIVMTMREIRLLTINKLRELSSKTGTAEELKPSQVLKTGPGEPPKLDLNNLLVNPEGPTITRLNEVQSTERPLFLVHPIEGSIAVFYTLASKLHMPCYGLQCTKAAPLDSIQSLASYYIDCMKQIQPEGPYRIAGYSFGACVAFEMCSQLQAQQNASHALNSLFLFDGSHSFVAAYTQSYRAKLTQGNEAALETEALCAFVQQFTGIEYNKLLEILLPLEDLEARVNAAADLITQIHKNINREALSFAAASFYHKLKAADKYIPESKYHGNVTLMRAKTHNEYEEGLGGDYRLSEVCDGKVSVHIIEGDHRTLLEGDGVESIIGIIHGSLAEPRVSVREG
Chain of α-glucosidase (maltase) (P53341 whole entry): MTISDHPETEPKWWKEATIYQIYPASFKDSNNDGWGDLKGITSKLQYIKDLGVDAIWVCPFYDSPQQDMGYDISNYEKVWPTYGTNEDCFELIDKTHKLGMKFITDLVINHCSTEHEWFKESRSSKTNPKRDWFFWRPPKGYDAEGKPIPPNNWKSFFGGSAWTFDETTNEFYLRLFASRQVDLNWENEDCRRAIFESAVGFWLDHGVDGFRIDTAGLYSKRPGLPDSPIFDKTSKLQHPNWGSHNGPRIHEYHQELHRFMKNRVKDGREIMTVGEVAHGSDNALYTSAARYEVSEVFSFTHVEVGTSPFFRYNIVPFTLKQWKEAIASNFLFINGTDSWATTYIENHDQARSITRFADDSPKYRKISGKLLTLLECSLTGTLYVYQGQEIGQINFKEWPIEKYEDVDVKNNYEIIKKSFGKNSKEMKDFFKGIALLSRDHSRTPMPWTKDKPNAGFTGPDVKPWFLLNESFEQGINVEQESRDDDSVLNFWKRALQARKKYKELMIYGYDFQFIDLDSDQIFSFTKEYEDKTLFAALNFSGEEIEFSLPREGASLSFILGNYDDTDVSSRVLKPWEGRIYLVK

The term IC50 denotes the concentration that gives 50% inhibition. Read a high IC50 as weaker potency in that assay. Take `C=C(C)[C@@H]1CC[C@]2(C)CC[C@]3(C)[C@H](CC[C@@H]4[C@@]5(C)CC[C@H](O)C(C)(C)[C@@H]5CC[C@]43C)[C@@H]12` [Compound 1, lupeol]: the values for the IC50 against FAS from chicken liver, against α-glucosidase (maltase) and against XO were 98.3 µM, 101 µM and 109 µM, respectively.

As for `C=C(C)[C@@H]1CC[C@]2(CO)CC[C@]3(C)[C@H](CC[C@@H]4[C@@]5(C)CC[C@H](O)C(C)(C)[C@@H]5CC[C@]43C)[C@@H]12` [Compound 2, betulin], the 50% inhibitory concentration (IC50) on FAS from chicken liver was 63.2 µM; at α-glucosidase (maltase) it was 88 µM; against XO, 69.9 µM.

`COc1ccc(-c2cc(=O)c3c(O)cc(O)c(-c4cc(-c5cc(=O)c6c(O)cc(O)cc6o5)ccc4O)c3o2)cc1` [Compound 3, podocarpusflavone A] had an IC50 against FAS from chicken liver of 43.6 µM.

Regarding `O=c1cc(-c2ccc(O)c(-c3c(O)cc(O)c4c(=O)cc(-c5ccc(O)cc5)oc34)c2)oc2cc(O)cc(O)c12` [Compound 4, amentoflavone], the IC50 is 75 µM at FAS from chicken liver and 92.8 µM on α-glucosidase (maltase).
